From ChEMBL document CHEMBL4828720, “Macrocyclic Immunoproteasome Inhibitors as a Potential Therapy for Alzheimer's Disease” (J Med Chem, 2021)

test system: not listed separately; experiment: Inhibition of human 20S proteasome X using Ac-WLA-AMC as fluorogenic substrate measured every minute for 1 hr by fluorescence assay
In short: (§1)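 Purified human 20S constitutive or immunoproteasome, 50 ng in 20 mM Tris-HCl, 0.5 mM EDTA, 0.035% SDS, pH 8.0. Preincubated 1 h with inhibitor at 3-10,000 nM (8 concentrations). Substrates at 100 μM: Ac-PAL-AMC (LMP2), Ac-nLPnLD-AMC (Y), Ac-ANW-AMC (LMP7). Ac-WLA-AMC (X) at 20 μM. AMC fluorescence (360/460 nm) read each minute for 1 h; 3 replicates.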

SMILES	IC50 [µM]
C[C@]1(C(=O)[C@H](Cc2ccccc2)NC(=O)[C@@H]2COCCCCCC(=O)N3CCC[C@H]3C(=O)N2)CO1	> 10
CC(C)C[C@H](NC(=O)[C@@H]1COCCCCCC(=O)N2CC[C@H]2C(=O)N1)C(=O)[C@@]1(C)CO1	> 10
CC(=O)NCC(=O)N1CCC[C@H]1C(=O)N[C@@H](Cc1ccccc1)C(=O)N[C@@H](CC(C)C)C(=O)[C@@]1(C)CO1	> 10
CC(C)C[C@H](NC(=O)[C@@H]1COCCCCCCC(=O)NCC(=O)N2CCC[C@H]2C(=O)N1)C(=O)[C@@]1(C)CO1	> 10
CC(C)C[C@H](NC(=O)[C@@H]1COCCCCCC(=O)N2C[C@H](F)C[C@H]2C(=O)N1)C(=O)[C@@]1(C)CO1	> 10
C[C@]1(C(=O)[C@H](CC2CCCCC2)NC(=O)[C@@H]2COCCCCCC(=O)N3CCC[C@H]3C(=O)N2)CO1	> 10

Next, values leading:

IC50 [µM]	SMILES
> 10	CC(C)C[C@H](NC(=O)[C@@H]1COCCCCCCCC(=O)N2CCC[C@H]2C(=O)N1)C(=O)[C@@]1(C)CO1
> 10	CC(C)C[C@H](NC(=O)[C@@H]1COCCCCCC(=O)N2CCCC[C@H]2C(=O)N1)C(=O)[C@@]1(C)CO1
4.64	CC(C)C[C@H](NC(=O)[C@@H]1COCCCCCCC(=O)N2CCC[C@H]2C(=O)N1)C(=O)[C@@]1(C)CO1

target: T1, Proteasome subunit beta type-9 (Homo sapiens, UniProt P28065); experiment: Inhibition of human 20S proteasome LMP2 activity in human RPMI-8226 cells overexpressing ABCB1 using Ac-PAL-AMC as fluorogenic substrate incubated for 72 hrs by fluorescence assay; assay type: cell-based
T1 sequence (P28065 whole entry): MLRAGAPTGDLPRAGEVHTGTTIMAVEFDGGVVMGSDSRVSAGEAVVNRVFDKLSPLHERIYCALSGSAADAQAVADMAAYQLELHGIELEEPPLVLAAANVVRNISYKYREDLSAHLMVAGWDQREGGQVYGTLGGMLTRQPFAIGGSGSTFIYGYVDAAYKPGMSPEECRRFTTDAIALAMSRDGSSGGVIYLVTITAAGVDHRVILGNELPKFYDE

SMILES	IC50 [µM]
CC(C)C[C@H](NC(=O)[C@@H]1COCCCCCCC(=O)NCC(=O)N2CCC[C@H]2C(=O)N1)C(=O)[C@@]1(C)CO1	> 10

target: T1, Proteasome subunit beta type-9; experiment: Inhibition of human 20S proteasome LMP2 using Ac-PAL-AMC as fluorogenic substrate measured every minute for 1 hr by fluorescence assay
In short: (§2)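 Preincubated 1 h with inhibitor at 3-10,000 nM (8 concentrations). Substrates at 100 μM: Ac-PAL-AMC (LMP2), Ac-nLPnLD-AMC (Y), Ac-ANW-AMC (LMP7). Ac-WLA-AMC (X) at 20 μM. AMC fluorescence (360/460 nm) read each minute for 1 h; 3 replicates.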

SMILES	IC50 [µM]
C[C@]1(C(=O)[C@H](Cc2ccccc2)NC(=O)[C@@H]2COCCCCCC(=O)N3CCC[C@H]3C(=O)N2)CO1	0.251
CC(C)C[C@H](NC(=O)[C@@H]1COCCCCCC(=O)N2CC[C@H]2C(=O)N1)C(=O)[C@@]1(C)CO1	0.261
CC(C)C[C@H](NC(=O)[C@@H]1COCCCCCCC(=O)NCC(=O)N2CCC[C@H]2C(=O)N1)C(=O)[C@@]1(C)CO1	0.0656
CC(C)C[C@H](NC(=O)[C@@H]1COCCCCCC(=O)N2C[C@H](F)C[C@H]2C(=O)N1)C(=O)[C@@]1(C)CO1	2.13
C[C@]1(C(=O)[C@H](CC2CCCCC2)NC(=O)[C@@H]2COCCCCCC(=O)N3CCC[C@H]3C(=O)N2)CO1	0.523

Now from value to compound:

IC50 [µM]	SMILES
0.158	CC(C)C[C@H](NC(=O)[C@@H]1COCCCCCCCC(=O)N2CCC[C@H]2C(=O)N1)C(=O)[C@@]1(C)CO1
1.24	CC(C)C[C@H](NC(=O)[C@@H]1COCCCCCC(=O)N2CCCC[C@H]2C(=O)N1)C(=O)[C@@]1(C)CO1
0.563	CC(C)C[C@H](NC(=O)[C@@H]1COCCCCCCC(=O)N2CCC[C@H]2C(=O)N1)C(=O)[C@@]1(C)CO1

target: T1, Proteasome subunit beta type-9; experiment: Inhibition of human 20S proteasome LMP2 activity in human RPMI-8226 cells using Ac-PAL-AMC as fluorogenic substrate incubated for 72 hrs by fluorescence assay; assay type: cell-based

SMILES	IC50 [µM]
CC(C)C[C@H](NC(=O)[C@@H]1COCCCCCCC(=O)NCC(=O)N2CCC[C@H]2C(=O)N1)C(=O)[C@@]1(C)CO1	> 10

test system: not listed separately; experiment: Inhibition of human 20S proteasome Y using Ac-nLPnLD-AMC as fluorogenic substrate measured every minute for 1 hr by fluorescence assay; in short: as §2

SMILES	IC50 [µM]
CC(C)C[C@H](NC(=O)[C@@H]1COCCCCCC(=O)N2C[C@H](F)C[C@H]2C(=O)N1)C(=O)[C@@]1(C)CO1	> 10

target: T2, Proteasome subunit beta type-8 (Homo sapiens, UniProt P28062); experiment: Inhibition of human 20S proteasome LMP7 using Ac-ANW-AMC as fluorogenic substrate measured every minute for 1 hr by fluorescence assay; in short: as §1
T2 sequence (P28062 whole entry): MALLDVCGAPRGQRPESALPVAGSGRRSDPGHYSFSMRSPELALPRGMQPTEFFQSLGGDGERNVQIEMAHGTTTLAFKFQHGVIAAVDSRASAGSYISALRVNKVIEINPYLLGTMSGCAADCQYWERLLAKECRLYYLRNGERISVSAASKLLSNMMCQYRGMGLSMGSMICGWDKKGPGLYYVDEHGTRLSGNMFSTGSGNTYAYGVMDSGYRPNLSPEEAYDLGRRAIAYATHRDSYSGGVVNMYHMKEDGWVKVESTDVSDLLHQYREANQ

SMILES	IC50 [µM]
C[C@]1(C(=O)[C@H](Cc2ccccc2)NC(=O)[C@@H]2COCCCCCC(=O)N3CCC[C@H]3C(=O)N2)CO1	> 10
CC(C)C[C@H](NC(=O)[C@@H]1COCCCCCC(=O)N2CC[C@H]2C(=O)N1)C(=O)[C@@]1(C)CO1	> 10
CC(C)C[C@H](NC(=O)[C@@H]1COCCCCCCC(=O)NCC(=O)N2CCC[C@H]2C(=O)N1)C(=O)[C@@]1(C)CO1	> 10
CC(C)C[C@H](NC(=O)[C@@H]1COCCCCCC(=O)N2C[C@H](F)C[C@H]2C(=O)N1)C(=O)[C@@]1(C)CO1	> 10
C[C@]1(C(=O)[C@H](CC2CCCCC2)NC(=O)[C@@H]2COCCCCCC(=O)N3CCC[C@H]3C(=O)N2)CO1	5.77

The next lines start with the values.

IC50 [µM]	SMILES
> 10	CC(C)C[C@H](NC(=O)[C@@H]1COCCCCCCCC(=O)N2CCC[C@H]2C(=O)N1)C(=O)[C@@]1(C)CO1
> 10	CC(C)C[C@H](NC(=O)[C@@H]1COCCCCCC(=O)N2CCCC[C@H]2C(=O)N1)C(=O)[C@@]1(C)CO1
> 10	CC(C)C[C@H](NC(=O)[C@@H]1COCCCCCCC(=O)N2CCC[C@H]2C(=O)N1)C(=O)[C@@]1(C)CO1
